Experimental data as given in ChEMBL document CHEMBL1131067, “Tolerance in the replacement of the benzhydrylic O atom in 4-[2-(diphenylmethoxy)ethyl]-1-benzylpiperidine derivatives by an N atom: development of new-generation potent and selective N-analogue molecules for the dopamine transporter” (J Med Chem, 1998).

Key:
[1] = target: T1, Sodium-dependent dopamine transporter (Homo sapiens, UniProt Q01959); assay: Affinity was evaluated using [3H]WIN-35428 (radioligand) on Cloned human Dopamine transporter expressed in HEK cells; type: cell-based, HEK293
T1 sequence (Q01959 whole entry): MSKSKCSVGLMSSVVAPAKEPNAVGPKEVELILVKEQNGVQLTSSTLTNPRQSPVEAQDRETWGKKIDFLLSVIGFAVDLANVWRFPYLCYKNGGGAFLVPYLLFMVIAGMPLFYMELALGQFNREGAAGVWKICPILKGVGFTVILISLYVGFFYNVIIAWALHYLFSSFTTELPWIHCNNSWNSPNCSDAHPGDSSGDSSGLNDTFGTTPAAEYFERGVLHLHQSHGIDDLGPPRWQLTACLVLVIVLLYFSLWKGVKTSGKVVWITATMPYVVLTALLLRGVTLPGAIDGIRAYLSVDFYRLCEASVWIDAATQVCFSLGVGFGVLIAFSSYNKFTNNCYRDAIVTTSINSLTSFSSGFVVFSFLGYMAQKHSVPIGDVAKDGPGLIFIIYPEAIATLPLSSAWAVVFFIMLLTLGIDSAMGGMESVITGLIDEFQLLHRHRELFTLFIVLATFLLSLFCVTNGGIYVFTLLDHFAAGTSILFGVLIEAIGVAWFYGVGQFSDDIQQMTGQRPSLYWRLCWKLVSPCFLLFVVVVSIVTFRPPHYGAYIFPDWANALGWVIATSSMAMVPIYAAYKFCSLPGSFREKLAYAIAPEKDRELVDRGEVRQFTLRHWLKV

[2] = target: Sodium-dependent serotonin transporter (Homo sapiens, UniProt P31645); assay: Affinity was evaluated using [3H]citalopram (radioligand) on human serotonin transporter expressed in HEK cells; type: cell-based, HEK293
Chain of Sodium-dependent serotonin transporter (Homo sapiens, UniProt P31645) (P31645 whole entry): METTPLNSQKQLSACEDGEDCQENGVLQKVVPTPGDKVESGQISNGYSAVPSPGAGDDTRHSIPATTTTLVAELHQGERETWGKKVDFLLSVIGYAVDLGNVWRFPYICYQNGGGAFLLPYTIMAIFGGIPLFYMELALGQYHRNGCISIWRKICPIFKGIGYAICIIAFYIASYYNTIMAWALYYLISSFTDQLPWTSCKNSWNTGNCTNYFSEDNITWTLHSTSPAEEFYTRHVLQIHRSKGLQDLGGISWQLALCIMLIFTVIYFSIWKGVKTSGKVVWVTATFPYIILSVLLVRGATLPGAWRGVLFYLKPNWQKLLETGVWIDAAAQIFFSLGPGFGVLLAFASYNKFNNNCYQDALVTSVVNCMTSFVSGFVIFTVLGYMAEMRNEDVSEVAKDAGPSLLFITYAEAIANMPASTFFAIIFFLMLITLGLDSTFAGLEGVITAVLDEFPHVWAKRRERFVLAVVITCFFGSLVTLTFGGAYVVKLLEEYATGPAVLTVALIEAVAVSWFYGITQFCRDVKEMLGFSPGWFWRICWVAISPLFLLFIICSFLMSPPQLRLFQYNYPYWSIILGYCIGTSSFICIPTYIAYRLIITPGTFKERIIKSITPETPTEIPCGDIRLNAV

[3] = target: Sodium-dependent dopamine transporter (Rattus norvegicus, UniProt P23977); assay: IC50 value was evaluated using [3H]WIN-35428 (radioligand) on Dopamine transporter in rat striatum.; type: tissue-based
Chain of Sodium-dependent dopamine transporter (Rattus norvegicus, UniProt P23977) (P23977 whole entry): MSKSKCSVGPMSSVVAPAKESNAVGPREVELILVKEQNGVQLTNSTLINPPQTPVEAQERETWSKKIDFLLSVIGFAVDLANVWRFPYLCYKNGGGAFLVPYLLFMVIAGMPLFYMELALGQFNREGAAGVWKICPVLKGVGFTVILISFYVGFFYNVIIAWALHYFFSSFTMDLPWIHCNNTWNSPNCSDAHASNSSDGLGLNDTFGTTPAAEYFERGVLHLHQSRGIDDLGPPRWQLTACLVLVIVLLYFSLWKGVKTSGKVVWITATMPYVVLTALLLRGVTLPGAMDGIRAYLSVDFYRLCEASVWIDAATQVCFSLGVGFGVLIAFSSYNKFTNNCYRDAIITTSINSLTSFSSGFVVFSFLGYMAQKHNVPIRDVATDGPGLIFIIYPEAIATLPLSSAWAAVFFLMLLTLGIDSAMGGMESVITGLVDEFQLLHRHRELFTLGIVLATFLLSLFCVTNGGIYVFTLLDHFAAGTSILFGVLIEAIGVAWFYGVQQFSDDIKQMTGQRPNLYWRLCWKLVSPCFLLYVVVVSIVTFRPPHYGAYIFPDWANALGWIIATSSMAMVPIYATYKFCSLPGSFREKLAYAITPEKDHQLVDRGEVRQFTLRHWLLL

[4] = target: T1, Sodium-dependent dopamine transporter; assay: Affinity was evaluated using [3H]DA (radioligand) on Cloned human Dopamine transporter expressed in HEK cells; type: cell-based, HEK293
Procedure, shortened: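 HEK-293 cells stably expressing cloned hDAT, suspended intact; preincubated with inhibitor 15 min at room temperature in pH 7.4 Na phosphate/NaCl/KCl/MgSO4/glucose/CaCl2 buffer with 0.1 mM tropolone, then [3H]dopamine added for 8 min more; ended with ice-cold buffer. Compounds from DMSO stocks, 0.5% final DMSO, at least five concentrations.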

[5] = target: Sodium-dependent serotonin transporter (Rattus norvegicus, UniProt P31652); assay: IC50 value was evaluated using [3H]citalopram (radioligand) on serotonin transporter in rat striatum.; type: tissue-based
Chain of Sodium-dependent serotonin transporter (Rattus norvegicus, UniProt P31652) (P31652 whole entry): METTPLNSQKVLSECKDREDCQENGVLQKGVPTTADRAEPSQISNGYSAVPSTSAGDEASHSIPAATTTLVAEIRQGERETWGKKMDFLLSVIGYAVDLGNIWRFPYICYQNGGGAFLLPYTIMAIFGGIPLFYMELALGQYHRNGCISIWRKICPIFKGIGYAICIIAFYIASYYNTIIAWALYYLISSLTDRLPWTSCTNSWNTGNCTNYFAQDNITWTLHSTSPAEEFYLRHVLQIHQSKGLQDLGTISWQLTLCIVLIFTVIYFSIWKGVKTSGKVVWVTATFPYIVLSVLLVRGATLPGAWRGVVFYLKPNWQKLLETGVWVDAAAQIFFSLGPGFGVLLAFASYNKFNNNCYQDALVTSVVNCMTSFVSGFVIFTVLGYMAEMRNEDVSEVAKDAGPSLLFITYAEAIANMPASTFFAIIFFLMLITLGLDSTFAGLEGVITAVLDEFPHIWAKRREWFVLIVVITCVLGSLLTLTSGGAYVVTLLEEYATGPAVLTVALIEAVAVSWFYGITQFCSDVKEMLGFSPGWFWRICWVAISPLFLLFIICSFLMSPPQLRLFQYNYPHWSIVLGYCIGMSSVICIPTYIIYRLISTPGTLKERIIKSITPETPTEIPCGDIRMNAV

Row | IC50 [1] [nM] | IC50 [2] [nM] | IC50 [3] [nM] | IC50 [4] [nM] | IC50 [5] [nM] | Structure (SMILES)
1 | 3210 | 49200 | – | – | – | O=C(CC1CCN(Cc2ccc(F)cc2)CC1)NC(c1ccccc1)c1ccccc1
2 | 30 | 5850 | 9.4 | 32 | 585 | Fc1ccc(CN2CCC(CCNC(c3ccccc3)c3ccccc3)CC2)cc1
3 | 33 | 10700 | – | 58 | – | Fc1ccc(C(NCCC2CCN(Cc3ccccc3)CC2)c2ccc(F)cc2)cc1

Row | Structure (SMILES) | IC50 [1] [nM] | IC50 [2] [nM] | IC50 [3] [nM] | IC50 [4] [nM] | IC50 [5] [nM]
4 | Fc1ccc(CN2CCC(CCOC(c3ccccc3)c3ccccc3)CC2)cc1 | 37.6 | – | – | – | –
5 | Fc1ccc(C(OCCC2CCN(Cc3ccccc3)CC2)c2ccc(F)cc2)cc1 | 35 | – | – | – | –
